Data taken from ChEMBL document CHEMBL5252523, “Searching for New Leads for Tuberculosis: Design, Synthesis, and Biological Evaluation of Novel 2-Quinolin-4-yloxyacetamides” (J Med Chem, 2016).
In brackets after ≈: the same amount, converted by molar mass.

System: Mycobacterium tuberculosis
Assay: Antimycobacterial activity against Mycobacterium tuberculosis H37Rv ATCC 25618 assessed as inhibition of microbial growth incubated for 6 days by resazurin based assay
Type: functional
Settings: H37Rv ATCC 25618, 144 h, time 6 day
Method in brief: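 Ten two-fold dilutions made in neat DMSO, tested in Middlebrook 7H9 with the H37Rv inoculum. Controls: isoniazid from 4 μg/ml as positive control; rifampicin 1 μM as no-growth control. Plates sat sealed at 37 °C without shaking for 6 days.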

Row | SMILES | MIC
1 | COc1ccc2nc(C)cc(OCC(=O)Nc3cc(C)cc(C)c3)c2c1 | 1.9 µM
2 | COc1ccc2nc(C)cc(OCC(=O)Nc3ccccc3OC)c2c1 | 1.4 µM
3 | COc1ccc2nc(C)cc(OCC(=O)Nc3ccc(Cl)cc3)c2c1 | 3 µM
4 | COc1ccc(NC(=O)COc2cc(C)nc3ccc(OC)cc23)cc1 | 0.6 µM
5 | COc1ccc2nc(C)cc(OCC(=O)Nc3cccc(C)c3)c2c1 | 2 µM
6 | COc1ccc2nc(C)cc(OCC(=O)Nc3cc(C)c(F)c(C)c3)c2c1 | 2 µM
7 | COc1ccc2nc(C)cc(OC(C)(C)C(=O)Nc3cc(C)cc(C)c3)c2c1 | > 250 µM
8 | COc1ccc2nc(C)cc(OCc3nc4cc(C)ccc4o3)c2c1 | 5.5 µM

System: not listed separately
Assay: Cytotoxicity against human HepG2 cells assessed as cell growth inhibition incubated for 48 hrs by CellTiter-Glo reagent based analysis
Type: toxicity
Settings: not given
Method in brief: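 HepG2 cells kept in Eagle's MEM with 10% heat-inactivated FBS, 1% NEAA and penicillin/streptomycin, seeded at ~3000 cells/well onto pre-dispensed compound. Incubation was 48 h at 37 °C, 5% CO2. Plates were equilibrated to room temperature, CellTiter-Glo was added, and ATP luminescence was read after 10 min as the viability read-out.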

Row | SMILES | IC50 at 48 h
9 | COc1ccc2nc(C)cc(OCC(=O)Nc3ccccc3OC)c2c1 | > 100 µM
10 | COc1ccc2nc(C)cc(OCC(=O)Nc3ccc(Cl)cc3)c2c1 | > 100 µM
11 | COc1ccc(NC(=O)COc2cc(C)nc3ccc(OC)cc23)cc1 | > 100 µM
12 | COc1ccc2nc(C)cc(OCC(=O)Nc3cccc(C)c3)c2c1 | 39.8 µM
13 | COc1ccc2nc(C)cc(OCC(=O)Nc3cc(C)c(F)c(C)c3)c2c1 | > 100 µM
14 | COc1ccc2nc(C)cc(OC(C)(C)C(=O)Nc3cc(C)cc(C)c3)c2c1 | > 100 µM
15 | COc1ccc2nc(C)cc(OCc3nc4cc(C)ccc4o3)c2c1 | > 100 µM

System: not listed separately
Assay: Artificial membrane permeability of the compound incubated for 3 hrs by HPLC analysis
Type: ADME
Settings: PAMPA, read-out: permeability

Row | SMILES | Papp at 3 h
16 | COc1ccc2nc(C)cc(OCC(=O)Nc3cc(C)cc(C)c3)c2c1 | 18 ×10⁻⁶ cm/s
17 | COc1ccc(NC(=O)COc2cc(C)nc3ccc(OC)cc23)cc1 | 42 ×10⁻⁶ cm/s
18 | COc1ccc2nc(C)cc(OCC(=O)Nc3cccc(C)c3)c2c1 | 35.5 ×10⁻⁶ cm/s
19 | COc1ccc2nc(C)cc(OCC(=O)Nc3cc(C)c(F)c(C)c3)c2c1 | 21 ×10⁻⁶ cm/s
20 | COc1ccc2nc(C)cc(OCc3nc4cc(C)ccc4o3)c2c1 | 8.6 ×10⁻⁶ cm/s

System: not listed separately
Assay: Kinetic aqueous solubility of compound in phosphate buffer at pH 7.4 incubated for 1 hrs by CLND assay
Type: physicochemical
Settings: read-out: Kinetic_solubility

Row | SMILES | solubility kinetic at 1 h
21 | COc1ccc2nc(C)cc(OCC(=O)Nc3cc(C)cc(C)c3)c2c1 | 26 µM (≈ 9.11 µg/mL)
22 | COc1ccc2nc(C)cc(OCC(=O)Nc3ccc(Cl)cc3)c2c1 | 9 µM (≈ 3.21 µg/mL)
23 | COc1ccc(NC(=O)COc2cc(C)nc3ccc(OC)cc23)cc1 | 108 µM (≈ 38.1 µg/mL)
24 | COc1ccc2nc(C)cc(OCC(=O)Nc3cccc(C)c3)c2c1 | 193 µM (≈ 64.9 µg/mL)
25 | COc1ccc2nc(C)cc(OCC(=O)Nc3cc(C)c(F)c(C)c3)c2c1 | 31.5 µM (≈ 11.6 µg/mL)
26 | COc1ccc2nc(C)cc(OC(C)(C)C(=O)Nc3cc(C)cc(C)c3)c2c1 | 20 µM (≈ 7.57 µg/mL)
27 | COc1ccc2nc(C)cc(OCc3nc4cc(C)ccc4o3)c2c1 | 1 µM (≈ 0.334 µg/mL)

System: not listed separately
Assay: Microsomal stability in mouse liver microsomes assessed as half life at 0.5 uM preincubated followed by NADPH addition and measured upto 30 mins by LC-MS/MS analysis
Type: ADME, Microsome
Settings: not given

Row | SMILES | half-life at 0.5 µM
28 | COc1ccc2nc(C)cc(OCC(=O)Nc3cc(C)cc(C)c3)c2c1 | < 5 min
29 | COc1ccc2nc(C)cc(OCC(=O)Nc3ccccc3OC)c2c1 | < 3 min
30 | COc1ccc2nc(C)cc(OCC(=O)Nc3cccc(C)c3)c2c1 | < 5 min
31 | COc1ccc2nc(C)cc(OCC(=O)Nc3cc(C)c(F)c(C)c3)c2c1 | < 5 min
32 | COc1ccc2nc(C)cc(OC(C)(C)C(=O)Nc3cc(C)cc(C)c3)c2c1 | < 5 min
33 | COc1ccc2nc(C)cc(OCc3nc4cc(C)ccc4o3)c2c1 | < 5 min

System: not listed separately
Assay: Microsomal stability in human liver microsomes assessed as half life at 0.5 uM preincubated followed by NADPH addition and measured upto 30 mins by LC-MS/MS analysis
Type: ADME, Microsome
Settings: not given

Row | SMILES | half-life at 0.5 µM
34 | COc1ccc2nc(C)cc(OCC(=O)Nc3cc(C)cc(C)c3)c2c1 | > 30 min
35 | COc1ccc2nc(C)cc(OCC(=O)Nc3ccccc3OC)c2c1 | 16 min
36 | COc1ccc2nc(C)cc(OCC(=O)Nc3cccc(C)c3)c2c1 | 23 min
37 | COc1ccc2nc(C)cc(OCC(=O)Nc3cc(C)c(F)c(C)c3)c2c1 | > 30 min
38 | COc1ccc2nc(C)cc(OC(C)(C)C(=O)Nc3cc(C)cc(C)c3)c2c1 | 19 min
39 | COc1ccc2nc(C)cc(OCc3nc4cc(C)ccc4o3)c2c1 | 15.7 min

System: not listed separately
Assay: Chromatographic hydrophobicity index, log D of the compound in phosphate buffer at pH 7.4 by UV-HPLC analysis
Type: physicochemical
Settings: not given

Row | SMILES | chromatographic logD
40 | COc1ccc2nc(C)cc(OCC(=O)Nc3cc(C)cc(C)c3)c2c1 | 5.64
41 | COc1ccc2nc(C)cc(OCC(=O)Nc3ccccc3OC)c2c1 | 4.68
42 | COc1ccc2nc(C)cc(OCC(=O)Nc3ccc(Cl)cc3)c2c1 | 5.15
43 | COc1ccc(NC(=O)COc2cc(C)nc3ccc(OC)cc23)cc1 | 4.22
44 | COc1ccc2nc(C)cc(OCC(=O)Nc3cccc(C)c3)c2c1 | 4.83
45 | COc1ccc2nc(C)cc(OCC(=O)Nc3cc(C)c(F)c(C)c3)c2c1 | 5.5
46 | COc1ccc2nc(C)cc(OC(C)(C)C(=O)Nc3cc(C)cc(C)c3)c2c1 | 6.37
47 | COc1ccc2nc(C)cc(OCc3nc4cc(C)ccc4o3)c2c1 | 6.12

System: Mycobacterium tuberculosis
Assay: Antimycobacterial activity against Mycobacterium tuberculosis H37Rv ATCC 25618 expressing pATB45luc infected in PMA-stimulated human THP-1 cells assessed as inhibition of intracellular bacterial growth incubated for 4 days by BrightGlo luciferase assay
Type: functional, organism-based
Settings: H37Rv ATCC 25618, THP-1, 96 h
Method in brief: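 THP-1 cells grown in RPMI-1640 with 10% FBS, 1 mM pyruvate and 2 mM L-glutamine. Cells were PMA-differentiated (40 ng/ml) while infected with single-cell Mtb H37Rv-pATB45luc at MOI 1:1 for 4 h at 37 °C in a roller bottle, then washed four times. About 10000 cells/well were added onto pre-dispensed compound (max DMSO 0.5%) and incubated 4 days at 37 °C. Luciferase luminescence was read; IC50/IC90 came from nonlinear regression of dose-response curves.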

Row | SMILES | IC50
48 | COc1ccc2nc(C)cc(OCC(=O)Nc3cc(C)cc(C)c3)c2c1 | 0.05 µM
49 | COc1ccc2nc(C)cc(OCC(=O)Nc3ccccc3OC)c2c1 | 0.5 µM
50 | COc1ccc2nc(C)cc(OCC(=O)Nc3ccc(Cl)cc3)c2c1 | 0.16 µM
51 | COc1ccc(NC(=O)COc2cc(C)nc3ccc(OC)cc23)cc1 | 0.03 µM
52 | COc1ccc2nc(C)cc(OCC(=O)Nc3cc(C)c(F)c(C)c3)c2c1 | 0.08 µM

Same assay, conditions: H37Rv ATCC 25618, THP-1, 96 h, time 4 day

Row | SMILES | IC90
53 | COc1ccc2nc(C)cc(OCC(=O)Nc3cc(C)cc(C)c3)c2c1 | 0.2 µM
54 | COc1ccc2nc(C)cc(OCC(=O)Nc3ccccc3OC)c2c1 | 1.58 µM
55 | COc1ccc2nc(C)cc(OCC(=O)Nc3ccc(Cl)cc3)c2c1 | 0.5 µM
56 | COc1ccc(NC(=O)COc2cc(C)nc3ccc(OC)cc23)cc1 | 0.25 µM
57 | COc1ccc2nc(C)cc(OCC(=O)Nc3cc(C)c(F)c(C)c3)c2c1 | 0.25 µM
58 | COc1ccc2nc(C)cc(OCc3nc4cc(C)ccc4o3)c2c1 | 5 µM

System: not listed separately
Assay: Stability of compound in CD1 mouse blood assessed as half life at 0.5 uM incubated upto 240 mins by LC-MS/MS analysis
Type: ADME, tissue-based
Settings: not given
Method in brief: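 Fresh CD1 mouse whole blood collected in EDTA tubes and spiked with compound. Three 300 μl aliquots were incubated at 37 °C. Supernatants were analysed by LC-MS/MS; analyte/internal standard ratios were normalised to time zero as % remaining, and half-life was taken from ln plots of % remaining.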

Row | SMILES | half-life at 0.5 µM
59 | COc1ccc2nc(C)cc(OCC(=O)Nc3cc(C)cc(C)c3)c2c1 | < 5 min
60 | COc1ccc2nc(C)cc(OCC(=O)Nc3cccc(C)c3)c2c1 | < 5 min
61 | COc1ccc2nc(C)cc(OCC(=O)Nc3cc(C)c(F)c(C)c3)c2c1 | < 5 min
62 | COc1ccc2nc(C)cc(OC(C)(C)C(=O)Nc3cc(C)cc(C)c3)c2c1 | 96 min
63 | COc1ccc2nc(C)cc(OCc3nc4cc(C)ccc4o3)c2c1 | > 240 min

System: not listed separately
Assay: Stability of compound in CD1 mouse blood at 0.5 uM incubated upto 240 mins in presence of NaF pretreatment by LC-MS/MS analysis
Type: ADME, tissue-based
Settings: 4 h

Row | SMILES | Stability
64 | COc1ccc2nc(C)cc(OC(C)(C)C(=O)Nc3cc(C)cc(C)c3)c2c1 | Stable

Biological target: Voltage-gated inwardly rectifying potassium channel KCNH2 (Homo sapiens, UniProt Q12809)
Assay: Inhibition of human ERG
Type: toxicity
Settings: not given

Voltage-gated inwardly rectifying potassium channel KCNH2, sequence (Q12809 whole entry): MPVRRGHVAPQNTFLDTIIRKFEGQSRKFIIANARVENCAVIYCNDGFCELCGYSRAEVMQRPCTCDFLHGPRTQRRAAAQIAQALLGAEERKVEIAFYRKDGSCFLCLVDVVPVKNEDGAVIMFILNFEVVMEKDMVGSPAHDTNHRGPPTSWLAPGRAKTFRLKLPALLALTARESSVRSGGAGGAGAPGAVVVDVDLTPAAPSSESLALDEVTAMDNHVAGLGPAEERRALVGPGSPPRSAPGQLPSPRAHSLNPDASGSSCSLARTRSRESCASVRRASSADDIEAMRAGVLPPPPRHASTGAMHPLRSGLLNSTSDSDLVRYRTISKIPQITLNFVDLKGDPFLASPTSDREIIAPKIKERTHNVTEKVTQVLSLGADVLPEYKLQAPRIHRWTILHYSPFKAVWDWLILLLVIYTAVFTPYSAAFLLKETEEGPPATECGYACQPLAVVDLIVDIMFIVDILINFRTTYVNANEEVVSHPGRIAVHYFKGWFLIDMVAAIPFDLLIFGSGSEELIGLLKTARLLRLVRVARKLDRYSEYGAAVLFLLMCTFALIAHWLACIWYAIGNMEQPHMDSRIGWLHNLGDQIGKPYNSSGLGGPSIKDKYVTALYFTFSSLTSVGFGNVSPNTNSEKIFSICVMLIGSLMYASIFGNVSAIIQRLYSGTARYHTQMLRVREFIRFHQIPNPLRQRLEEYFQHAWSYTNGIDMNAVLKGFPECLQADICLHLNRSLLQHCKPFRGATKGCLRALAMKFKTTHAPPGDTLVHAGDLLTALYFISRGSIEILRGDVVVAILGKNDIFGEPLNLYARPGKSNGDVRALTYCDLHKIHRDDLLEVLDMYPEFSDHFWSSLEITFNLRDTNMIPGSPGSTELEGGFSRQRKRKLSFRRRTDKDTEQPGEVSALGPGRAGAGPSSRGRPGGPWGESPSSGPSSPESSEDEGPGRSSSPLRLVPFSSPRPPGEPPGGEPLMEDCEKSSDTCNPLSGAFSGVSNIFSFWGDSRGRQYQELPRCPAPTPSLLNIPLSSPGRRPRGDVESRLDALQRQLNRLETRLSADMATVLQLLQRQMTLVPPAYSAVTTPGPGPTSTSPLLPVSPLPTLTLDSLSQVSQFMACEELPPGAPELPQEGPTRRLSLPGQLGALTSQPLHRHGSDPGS

Row | SMILES | IC50
65 | COc1ccc2nc(C)cc(OCC(=O)Nc3cc(C)cc(C)c3)c2c1 | > 50.1 µM
66 | COc1ccc2nc(C)cc(OCC(=O)Nc3ccc(Cl)cc3)c2c1 | 5.01 µM
67 | COc1ccc(NC(=O)COc2cc(C)nc3ccc(OC)cc23)cc1 | 6.31 µM
68 | COc1ccc2nc(C)cc(OCC(=O)Nc3cc(C)c(F)c(C)c3)c2c1 | > 50.1 µM
69 | COc1ccc2nc(C)cc(OCc3nc4cc(C)ccc4o3)c2c1 | > 50.1 µM
